Published values pooled from the literature.
Protocols differ between the studies behind these lines.
Target: RAC-alpha serine/threonine-protein kinase (AKT1, Homo sapiens, UniProt P31749)

SMILES	read-out	mode	method	concentration	measurement	value
O=c1[nH]c2ccccc2n1C1CCN(Cc2ccc(-c3[nH]c4cc5ncnc5cc4nc3-c3ccccc3)cc2)CC1	cell-free assay	–	–	0.5 µM	remaining signal	114%
COc1ncccc1-c1cnn2ccc(N3CCN(C(=O)OC(C)C)CC3)nc12	binding	–	competition with immobilised ligand	1 µM	remaining binding	100%
C#Cc1n[nH]c2c(-c3cn(C(C)c4ccccn4)c(=O)[nH]c3=O)cc(F)cc12 (stereo not drawn)	enzyme activity	inhibitor	–	1 µM	inhibition	3.7%
Cn1cc(-c2cc(F)cc(N3CCn4c(cc5c4CCCC5)C3=O)c2CO)cc(Nc2ccc(N3CCN(C4COC4)CC3)cn2)c1=O	enzyme activity	inhibitor	–	0.1 µM	inhibition	5%
O=C(NCc1ncc(C(F)(F)F)cc1Cl)c1ccc2c(c1)C1(CCS(=O)(=O)CC1)[C@H](C1CC1)N2S(=O)(=O)c1ccc(F)cc1	cell-free assay	–	competition with immobilised ligand	1 µM	remaining binding	96%
Cn1cc(-c2cccc(N3CCc4c(sc5c4CC(C)(C)C5)C3=O)c2CO)cc(Nc2ccncn2)c1=O	enzyme activity	inhibitor	–	1 µM	inhibition	4%
COc1cc(Nc2ncc(F)c(Nc3ccc4c(n3)NC(=O)C(C)(C)O4)n2)cc(OC)c1OC	binding	–	competition with immobilised ligand	10 µM	inhibition	0%
Cc1nn(C)cc1-c1nc2c(N3CCN(Cc4ccc(Cl)cc4)CC3)c(Cl)cnc2[nH]1	binding	–	competition with immobilised ligand	1 µM	remaining binding	100%
Cn1cncc1[C@](O)(COc1ccc(C#N)cc1-c1ccc(OC(F)(F)F)cc1)c1ccc(C#N)cc1	cell-free assay	–	competition with immobilised ligand	1 µM	remaining binding	84%
Nc1ncc(-c2nc(N3CCOCC3)nc(N3CCOCC3)n2)c(C(F)F)n1	binding	–	competition with immobilised ligand	10 µM	remaining binding	94%
C#Cc1n[nH]c2c(-c3cn([C@@H](C)c4ccccc4)c(=O)[nH]c3=O)cc(F)cc12	enzyme activity	inhibitor	–	0.1 µM	inhibition	1.4%
CC(C)(C)c1cc(C=C(C#N)C#N)cc(Br)c1O	enzyme activity	inhibitor	–	0.5 µM	remaining activity	108%
